The text below walks through data of ChEMBL document CHEMBL1143716, “Analysis of crucial structural requirements of 2-substituted pyrimido[4,5-b][1,5]oxazocines as NK(1) receptor antagonist by axially chiral derivatives” (Bioorg Med Chem, 2007).

This assay addresses Substance-P receptor (Cavia porcellus) (UniProt P30547). Description: Antagonist activity at guinea pig NK1 receptor assessed as effect on ileum contractions. The format is functional, tissue-based. The method in brief:
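Guinea pig ileum in organ bath with Tyrode's solution, 32 °C, gassed 95% O2/5% CO2, resting tension 1 g, 20 min equilibration. Pretreated 10 min with at least three concentrations of test compound in DMSO, then cumulative substance P concentration-response curve versus substance P control curve. KB by Schild method; means, n = 3–5.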

Sequence of Substance-P receptor (Cavia porcellus) (P30547 whole entry): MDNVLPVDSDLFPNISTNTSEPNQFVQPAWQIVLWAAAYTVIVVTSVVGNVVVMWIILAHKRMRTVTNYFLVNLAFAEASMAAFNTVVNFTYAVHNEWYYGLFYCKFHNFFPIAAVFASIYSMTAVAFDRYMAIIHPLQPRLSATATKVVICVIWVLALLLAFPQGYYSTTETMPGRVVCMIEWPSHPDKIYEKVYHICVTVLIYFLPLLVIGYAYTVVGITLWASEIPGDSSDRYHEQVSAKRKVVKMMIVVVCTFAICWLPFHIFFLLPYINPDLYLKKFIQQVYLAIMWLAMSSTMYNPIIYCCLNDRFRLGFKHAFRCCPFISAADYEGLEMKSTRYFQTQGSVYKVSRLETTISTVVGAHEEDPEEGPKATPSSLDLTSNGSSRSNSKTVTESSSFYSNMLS

The Kb is the affinity of an antagonist, worked out from how it opposes an agonist. `CC(=O)N1CCN(c2nc3c(c(-c4ccccc4C)n2)C(=O)N(Cc2cc(C(F)(F)F)cc(C(F)(F)F)c2)C[C@@H](C)CO3)CC1`: the Kb was 0.345 nM. With `Cc1ccccc1-c1nc(N(C)C)nc2c1C(=O)N(Cc1cc(C(F)(F)F)cc(C(F)(F)F)c1)C[C@H](C)CO2`, the Kb was 0.427 nM.

Turning to `Cc1ccccc1-c1nc(N(C)C)nc2c1C(=O)N(Cc1cc(C(F)(F)F)cc(C(F)(F)F)c1)CCCO2`, the Kb stood at 0.679 nM. On to `CC(=O)N1C(C)CN(c2nc3c(c(-c4ccccc4C)n2)C(=O)N(Cc2cc(C(F)(F)F)cc(C(F)(F)F)c2)C[C@H](C)CO3)CC1C` (some centres not stated), for which the Kb came out at 0.217 nM.

Turning to `Cc1ccccc1-c1nc(N(C)C)nc2c1C(=O)N(Cc1cc(C(F)(F)F)cc(C(F)(F)F)c1)C[C@@H](C)CO2`, the antagonist dissociation constant (Kb) is 52.9 nM. For the molecule `CC(=O)N1C(C)CN(c2nc3c(c(-c4ccccc4C)n2)C(=O)N(Cc2cc(C(F)(F)F)cc(C(F)(F)F)c2)CCCO3)CC1C` (configuration not stated), the antagonist equilibrium constant (Kb) is 0.679 nM. For the molecule `Cc1ccccc1-c1ncnc2c1C(=O)N(Cc1cc(C(F)(F)F)cc(C(F)(F)F)c1)C[C@H](C)CO2`, the Kb turned out to be 12.6 nM. `Cc1ccccc1-c1ncnc2c1C(=O)N(Cc1cc(C(F)(F)F)cc(C(F)(F)F)c1)C[C@@H](C)CO2`: the Kb was found to be 162 nM. In the case of `CC(=O)N1C(C)CN(c2nc3c(c(-c4ccccc4C)n2)C(=O)N(Cc2cc(C(F)(F)F)cc(C(F)(F)F)c2)C[C@@H](C)CO3)CC1C` (some centres not stated), the Kb came out at 0.545 nM. Consider `Cc1ccccc1-c1ncnc2c1C(=O)N(Cc1cc(C(F)(F)F)cc(C(F)(F)F)c1)CCCO2`, for which the Kb worked out at 11.6 nM. Regarding `CC(=O)N1CCN(c2nc3c(c(-c4ccccc4C)n2)C(=O)N(Cc2cc(C(F)(F)F)cc(C(F)(F)F)c2)C[C@H](C)CO3)CC1`, the antagonist equilibrium constant (Kb) is 0.139 nM. `CC(=O)N1CCN(c2nc3c(c(-c4ccccc4C)n2)C(=O)N(Cc2cc(C(F)(F)F)cc(C(F)(F)F)c2)CCCO3)CC1`: the Kb was found to be 0.105 nM.
